Screening data: PubChem BioAssay, The Scripps Research Institute Molecular Screening Center
The list is not random: actives were taken first. Their share in the collection is about 1.5%.
CHRM4 agonist = CHRM4 agonism in calcium assay | actives 0.14% (n = 360,000) | activation, % at 3 µM | CHO-K1 hM4/Gqi5, Fluo-8 calcium fluorescence; vehicle 0%, full acetylcholine response 100% | AID 624127 | P08173;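 active = activation above the run mean over all test wells plus 3 SD, cut at about 32% in these data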;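 also: peak over basal fluorescence ratio per well then scaled between controls; 0% = DMSO wells and 100% = acetylcholine at EC100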
OXTR potentiate = potentiates the human oxytocin receptor response; activation, % at 3 µM; P30559; CHO-OTR cells, Fluo-8 calcium fluorescence, potentiator mode; 0% = oxytocin EC15, 100% = EC100; actives 0.061% (n = 320,000);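 active = activation above that plate's cutoff, the mean activation of tested compounds plus 3 SD, cut at about 6.6% in these data, passing the limit was not always enough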;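 also: 100% uses oxytocin at 75 nM as the full agonist control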
Target sequence (P30559 whole entry, looked up): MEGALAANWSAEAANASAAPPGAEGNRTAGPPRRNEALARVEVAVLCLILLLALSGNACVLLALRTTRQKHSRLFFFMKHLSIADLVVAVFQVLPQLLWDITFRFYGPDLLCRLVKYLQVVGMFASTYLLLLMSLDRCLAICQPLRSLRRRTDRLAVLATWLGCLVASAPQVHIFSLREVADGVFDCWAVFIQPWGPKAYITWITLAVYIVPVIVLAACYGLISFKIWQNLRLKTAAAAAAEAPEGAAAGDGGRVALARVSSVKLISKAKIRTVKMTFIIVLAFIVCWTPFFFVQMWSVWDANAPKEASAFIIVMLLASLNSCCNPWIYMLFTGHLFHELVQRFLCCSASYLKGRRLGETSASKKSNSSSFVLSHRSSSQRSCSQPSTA
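Assay system: CHO cell line stably expressing human OTR. Reagent: EC15 oxytocin agonist. Dosing: single dose, 3.0 µM nominal final compound concentration. Timing: compound 6 min at room temperature before oxytocin, 100 s read. Signal: kinetic Fluo-8 calcium fluorescence. Controls: oxytocin EC15 low and EC100 high.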
M4 PAM = positive allosteric modulators of human muscarinic M4 receptor; activation, % at 3 µM; AID 624126; CHO-K1 hM4/Gqi5, Fluo-8 calcium fluorescence, ACh EC20; 0% = ACh EC20, 100% = maximal ACh; actives 0.4% (n = 360,000);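 active = activation above its plate's cutoff, the mean activation of sample wells plus 3 SD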
OXTR ag = agonists of human oxytocin receptor; CHO-OTR cells, Fluo-8 calcium fluorescence; normalized: DMSO 0%, oxytocin 100%; actives 0.32% (n = 320,000); activation, % at 3 µM; AID 2435; P30559;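 active = activation above the mean of all tested compounds plus 3 SD, cutoff set per screening run, cut at about 20% in these data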;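 also: peak over basal fluorescence ratio from a 100 s FLIPR kinetic read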
V1aR counter = V1a receptor agonism, counter-screen for OXTR agonists; P37288; CHO-V1R cells, Fluo-8 calcium fluorescence, agonist mode; 0% DMSO, 100% 3 nM vasopressin; activation, % at 3 µM; actives 0.25% (n = 320,000);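 active = activation above the mean activation of all tested compounds plus 3 SD, per screening run, cut at about 20% in these data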;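 also: signal is peak over basal fluorescence ratio across a 100 second FLIPR read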
M4 antag = antagonists of human muscarinic M4 receptor (CHRM4); P08173; CHO-hM4 cells, ACh EC80, Fluo-8 calcium fluorescence; inhibition, % at 3 µM; actives 0.73% (n = 360,000);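 active = inhibition above its plate's cutoff, the mean inhibition of sample wells plus 3 SD, cut at about 27% in these data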;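 also: 0% = acetylcholine EC80 with DMSO and 100% = DMSO without agonist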
* marks the source's active call; other numbers are inactive results; / = not tested or not shown.

SMILES	CHRM4 agonist	OXTR potentiate	M4 PAM	OXTR ag	V1aR counter	M4 antag
O=C(NCCCN1CCOCC1)c1ccc2c(c1)N(Cc1cccc(Cl)c1)C(=O)CS2	3.3	-6.3	-20.4	1.3	0.9	36.1*
Oc1ccccc1CN1CCC(C(O)(c2ccccc2)c2ccccc2)CC1	1.2	-9.0	-7.7	0.8	2.1	0.9
CCOc1ccc(NC(=O)CC2C(=O)N(CC)C(=S)N2NC(=O)c2ccncc2)cc1 (stereo unspecified)	0.9	-7.2	1.4	-0.8	-0.2	-10.6
Cc1ccc(N2CCN(C(C(=O)Nc3c(C)cccc3C)c3cc4ccccc4o3)CC2)cc1 (stereo unspecified)	1.1	/	2.5	/	/	-18.8
COc1ccc2c(c1)C(=O)N1[C@H]3c4cc(Cl)ccc4OC[C@@H]3[C@H](c3ccccc3)[C@]1(C)C(=O)N2	2.0	2.8	-4.3	0.1	2.5	4.1
CC(C)CCN1C(=O)c2cccc3c(N)ccc(c23)C1=O	97.4*	-20.4	-17.5	128.3*	169.6*	47.3*
Cc1cc2nc3c(=O)n(CCc4ccccc4)c(=O)[nH]c3nc2cc1N	8.8	-17.4	-1.7	64.4*	41.3*	0.1
C=CCNc1nc(NCCCN2CCCC2=O)c2sc(-c3ccccc3)cc2n1	6.2	/	-2.6	/	/	-6.8
CN(C)C/C=C/C(O)(c1ccccc1)c1ccccc1	0.4	-2.7	-54.0	-0.5	0.5	55.0*
Cc1ccc(NC(=O)CCc2ccccc2)cc1S(=O)(=O)N1CCOCC1	4.2	-4.0	-5.3	1.9	1.1	3.3
CCCCNc1c(CC(C)C)nc2nc(C)cc(C)n12	-0.4	/	-0.1	/	/	3.1
c1ccc(C2(CN3CCNC[C@H]3Cc3cccc4ccccc34)CC2)cc1	5.9	-6.8	28.5*	7.6	2.4	9.7
COc1ccc(OC)c(NC(=O)Nc2nc(C(N)c3ccccc3Cl)cs2)c1 (stereo unspecified)	10.7	/	1.5	/	/	-1.0
COc1ccc(-c2csc(NC(=O)c3ccccc3NS(=O)(=O)c3ccc(C)cc3)n2)cc1	13.4	-13.7	-27.6	12.1	8.5	19.2
COc1cc(C)nc(N2CCCC(C(=O)NC3CCC(C)CC3)C2)n1 (stereo unspecified)	/	-6.1	/	-1.3	0.6	/
Cc1cccc(N2CCN(C(=O)CCC(=O)N3CC(C)Oc4ccc(C)cc43)CC2C)c1 (stereo unspecified)	11.9	-4.8	-18.7	-2.6	1.6	100.5*
Cc1nn(CC(=O)N2CCN(c3ccccc3)CC2)c(C)c1[N+](=O)[O-]	2.2	-7.0	-25.4	1.6	0.4	37.4*
CC(C)Oc1ccc(C(=O)/C=C2/C(=O)Nc3ccccc32)cc1	7.9	-8.9	-17.0	-0.8	0.9	24.2
O=C(Nc1ccccc1-c1ccccc1)NC1CC2CCCC(C1)N2CCc1ccccc1 (stereo unspecified)	0.1	-0.5	-16.9	2.1	2.7	29.4*
O=C(Nc1cccnc1Cl)C1CCCN(c2ncnc3c2nc2n3CCCCC2)C1 (stereo unspecified)	3.1	-9.0	17.7*	4.5	0.5	-35.1
CCN(CC)C(=O)CSc1nc2ccccc2c(=O)n1-c1ccccc1OC	-1.7	-9.6	35.9*	-1.8	-1.4	-5.2
NC(=O)CC[C@H](NC(=O)c1ccc(F)cc1)C(=O)OCC(=O)Nc1ccc(N2CCOCC2)cc1	0.5	4.6	24.2*	1.1	-0.1	-11.8
CCN(CC)C1CCN(C(=O)c2cc(COc3cccc4cccnc34)on2)C1 (stereo unspecified)	1.3	/	-24.7	/	/	38.3*
CC1Cc2cc(S(=O)(=O)N3CCC(C(=O)N4CCN(c5ccccc5F)CC4)CC3)ccc2N1C(=O)C1CC1 (stereo unspecified)	14.9	-10.8	-11.4	5.2	10.5	37.2*
CC(=O)Nc1cc(-c2cccnc2)cn2c(-c3cccc(C(F)(F)F)c3)cnc12	5.0	/	-2.4	/	/	-7.8
SMILES	CHRM4 agonist	OXTR potentiate	M4 PAM	OXTR ag	V1aR counter	M4 antag
O=C(Nn1c(-c2ccc(F)cc2)nc2ccccc2c1=O)C1CCCCC1	0.5	-0.6	1.9	-1.7	-0.9	-2.6
N#CCc1ccc(OCCCN2CCC(C(O)(c3ccccc3)c3ccccc3)CC2)cc1	21.6	/	-13.6	/	/	59.5*
CNc1sc(C(=O)c2cccs2)c(N)c1-c1nc2ccccc2s1	2.2	-5.1	1.2	1.5	4.6	34.0*
Cc1ccc(-c2nc(CN(C)Cc3cccc4cnccc34)c(C)o2)s1	6.6	-11.0	-4.3	0.7	5.0	-2.9
Nc1nnc(SCC(=O)NC2CCCCCC2)s1	-0.3	-2.1	23.7*	-1.6	0.4	-11.7
CCOc1ccccc1NC(=O)COC(=O)Cc1cccs1	-2.7	-4.2	-15.5	-1.4	-1.2	99.5*
